The source made the active and inactive calls. The rule behind the calls is not given here.
Legend:
HPAC = test: Cytotoxicity against human HPAC cells after 96 hrs by SRB assay
Nucleic Acid [1] = test: Stabilization of human c-kit2 G4 DNA sequence assessed as melting temperature by FRET assay; format: nucleic-acid assay
Nucleic Acid [2] = test: Stabilization of human duplex DNA T-loop assessed as melting temperature by FRET assay; format: nucleic-acid assay
Nucleic Acid [3] = test: Stabilization of human F21T G4-telomeric quadruplex assessed as melting temperature by FRET assay; format: nucleic-acid assay
Outline: (§1)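 FRET melting temperature assay reporting the shift in quadruplex melting temperature. Competition runs added excess duplex DNA at different ratios, expressed as G-quartet concentration versus duplex nucleotide phosphate concentration.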

BXPC-3 = test: Cytotoxicity against human BxPC3 cells after 96 hrs by SRB assay; details: BXPC-3, 96 h
Nucleic Acid [4] = test: Stabilization of human G4-telomeric quadruplex 23-mer DNA assessed as topology at 1:1 to 1:15 DNA to compound ratio at pH 7.4 after 6 hrs by circular dichroism spectroscopy in presence of 100 mM K+ ions; format: nucleic-acid assay
Outline: (§2)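 Circular dichroism spectra of the human telomeric 23-mer DNA at pH 7.4 with various DNA:ligand ratios.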

Nucleic Acid [5] = test: Stabilization of human c-kit1 G4 DNA sequence assessed as melting temperature by FRET assay; format: nucleic-acid assay
MIA PaCa-2 = test: Cytotoxicity against human MIAPaCa2 cells after 96 hrs by SRB assay; details: MIA PaCa-2, 96 h
PANC-1 = test: Cytotoxicity against human PANC1 cells after 96 hrs by SRB assay; details: PANC-1, 96 h
A549 = test: Cytotoxicity against human A549 cells after 96 hrs by SRB assay; details: A549, 96 h
Nucleic Acid [6] = test: Stabilization of human G4-telomeric quadruplex 23-mer DNA assessed as topology at 1:1 to 1:15 DNA to compound ratio at pH 7.4 after 6 hrs by circular dichroism spectroscopy in presence of 100 mM Na+ ions; format: nucleic-acid assay
Outline: as §2

[7] = Cytotoxicity against human WI138 cells after 96 hrs by SRB assay
Nucleic Acid [8] = test: Stabilization of human F21T G4-telomeric quadruplex by FRET assay in presence of duplex to quadruplex DNA ratio of 10:1; format: nucleic-acid assay
Outline: as §1

MCF7 [9] = test: Cytotoxicity against human MCF7 cells after 96 hrs by SRB assay; details: MCF7, 96 h
Nucleic Acid [10] = test: Stabilization of human F21T G4-telomeric quadruplex assessed in presence of 300 fold excess duplex DNA by FRET assay; format: nucleic-acid assay
Outline: as §1

Nucleic Acid [11] = test: Stabilization of Wt26 G-telomeric quadruplex DNA assessed as inhibition of human POT1 binding to DNA by EMSA assay; format: nucleic-acid assay
Outline: (§3)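 In vitro EMSA measuring displacement of hPOT1 or Topo IIIα binding to the telomeric sequence WT26. For Topo IIIα, a duplex DNA substrate was tested in parallel.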

Nucleic Acid [12] = test: Stabilization of Wt26 G-telomeric quadruplex DNA assessed as inhibition of human TOPO 3-alpha binding to DNA by EMSA assay; format: nucleic-acid assay
Outline: as §3

Nucleic Acid [13] = test: Stabilization of duplex DNA assessed as inhibition of human TOPO 3-alpha binding to duplex DNA by EMSA assay; format: nucleic-acid assay
Outline: as §3

MCF7 [14] = test: Inhibition of human telomerase activity in human MCF7 cells at 50 nM after 1 week by modified TRAP assay; format: cell-based
Outline: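 MCF7 cells were exposed to 50 nM ligand for 1 week, then a further week. Telomerase activity was measured by a modified TRAP–LIG assay with denaturing gel separation. Each PCR product ladder's total intensity was scanned and integrated, then normalized to a positive control with untreated telomerase protein only.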

CN1CCN(CCCCNc2cc3c4c(c(NCCCCN5CCN(C)CC5)cc5c4c2C(=O)N(CCCCN2CCN(C)CC2)C5=O)C(=O)N(CCCCN2CCN(C)CC2)C3=O)CC1
IC50 (HPAC): 117 nM
deltaTm (Nucleic Acid [1]): 16.7 K
deltaTm (Nucleic Acid [2]): 0.1 K
deltaTm (Nucleic Acid [3]): 24.7 K
IC50 (BXPC-3): 1020 nM
Activity (Nucleic Acid [4]): Active
deltaTm (Nucleic Acid [5]): 4.9 K
IC50 (MIA PaCa-2): 73 nM
IC50 (PANC-1): 106 nM
IC50 (A549): 69 nM
Activity (Nucleic Acid [6]): Active
IC50 [7]: 5500 nM
Activity (Nucleic Acid [8]): Active
IC50 (MCF7 [9]): 100 nM
Activity (Nucleic Acid [10]): 50%

CN1CCN(CCCCCNc2cc3c4c(c(NCCCCCN5CCN(C)CC5)cc5c4c2C(=O)N(CCCCCN2CCN(C)CC2)C5=O)C(=O)N(CCCCCN2CCN(C)CC2)C3=O)CC1
IC50 (HPAC): 205 nM
deltaTm (Nucleic Acid [1]): 7.7 K
deltaTm (Nucleic Acid [2]): 0.2 K
deltaTm (Nucleic Acid [3]): 23.8 K
IC50 (BXPC-3): 759 nM
Activity (Nucleic Acid [4]): Active
deltaTm (Nucleic Acid [5]): 1.5 K
inhibition (Nucleic Acid [11]): Active
IC50 (MIA PaCa-2): 121 nM
IC50 (PANC-1): 193 nM
IC50 (A549): 258 nM
inhibition (Nucleic Acid [12]): Active
Activity (Nucleic Acid [6]): Active
IC50 [7]: 8430 nM
Activity (Nucleic Acid [8]): Active
inhibition (Nucleic Acid [13]): inactive
IC50 (MCF7 [9]): 196 nM
Activity (Nucleic Acid [10]): 50%

CN1CCN(CCCNc2cc3c4c(c(NCCCN5CCN(C)CC5)cc5c4c2C(=O)N(CCCN2CCN(C)CC2)C5=O)C(=O)N(CCCN2CCN(C)CC2)C3=O)CC1
IC50 (HPAC): 186 nM
deltaTm (Nucleic Acid [1]): 15.2 K
deltaTm (Nucleic Acid [2]): 1.3 K
deltaTm (Nucleic Acid [3]): 28.3 K
IC50 (BXPC-3): 1520 nM
Activity (Nucleic Acid [4]): Active
deltaTm (Nucleic Acid [5]): 1.8 K
inhibition (Nucleic Acid [11]): Active
IC50 (MIA PaCa-2): 111 nM
IC50 (PANC-1): 148 nM
IC50 (A549): 108 nM
inhibition (MCF7 [14]): 50%
inhibition (Nucleic Acid [12]): Active
Activity (Nucleic Acid [6]): Active
IC50 [7]: 9040 nM
Activity (Nucleic Acid [8]): Active
inhibition (Nucleic Acid [13]): inactive
IC50 (MCF7 [9]): 167 nM
Activity (Nucleic Acid [10]): 50%

— ChEMBL document CHEMBL1268966, “Tetrasubstituted naphthalene diimide ligands with selectivity for telomeric G-quadruplexes and cancer cells” (Bioorg Med Chem Lett, 2010)
